# Screens from PubChem.
# Only some compounds are listed: those with a hit (about 2.1% of all), similar ones and a draw of the others.
# CCR6 antag: CCR6 receptor antagonists, primary screen, cell-based, CHO-K1, luminescence, beta-arrestin, uHTS. C-C chemokine receptor type 6 (Homo sapiens), P51684. CHO-K1 CCR6 PathHunter beta-arrestin, CCL20-stimulated. inhibition, % at 20 µM. 340,000 tested, 0.49% active;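 active = compounds whose inhibition of the agonist-driven luminescence signal at 20 µM reaches about 50%, limit read from the data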;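 also: cells stimulated with CCL20 at 14 nM final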
# EBI2 antag: EBI2 receptor antagonists, beta-arrestin recruitment, primary screen, cell-based, luminescence, 7a,25-OHC stimulation, uHTS | G-protein coupled receptor 183 (Homo sapiens), P32249 | 7a,25-OHC stimulated | inhibition, % at 5 µM | 360,000 tested, 0.81% active | AID 651636, 2012; in the data active = inhibition above about 38%;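 also: enzyme fragment complementation signal reports receptor beta-arrestin coupling in cells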
# APJ ag: agonists of human apelin receptor APJ, primary screen, CHO-K1 cells, PathHunter beta-arrestin, luminescence. 0% DMSO wells, 100% apelin. AID 2520, 2010. activation, % at 20 µM. 330,000 tested, 0.11% active. P35414;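 active = activation more than six SD over the plate average, tested at 20 µM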
#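 Test system – PathHunter CHO-K1 APJ (AGTRL-1) beta-arrestin reporter cells · Input – 1000 cells/well · Compound – single test compound dose, 20 µM final, 1% DMSO · Times – compound stimulation 90 min at 25 °C, detection 60 min · Technique – beta-gal luminescence · Read-out basis – APJ–arrestin association signal · Control set – negative DMSO alone, positive Apelin-13 at 10 nM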
# CXCR6 inh: CXCR6 receptor inhibitors, primary screen, cell-based, beta-arrestin, luminescence, CHO-K1 PathHunter, 1536-well; C-X-C chemokine receptor type 6 (Homo sapiens), O00574; 360,000 tested, 0.36% active; AID 602244, 2012; inhibition, % at 20 µM; in the data active = inhibition above about 34%, passing the limit was not always enough;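 also: antagonist mode with CXCL16 agonist at 10 nM final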
# HTR2A ag: mouse Htr2a agonists via beta-arrestin recruitment, primary screen, cell-based, luminescence; 5-hydroxytryptamine receptor 2A (Mus musculus), P35363; CHO-K1 mHTR2A beta-arrestin complementation; percent of 30 µM serotonin response; activation, % at 7.6 µM; 360,000 tested, 0.66% active; AID 624169, 2012;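 active = activation above a run cutoff, the mean activation of all tested compounds plus 3 SD, cut at about 14% in these data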
# Target sequence (P35363 whole entry, looked up): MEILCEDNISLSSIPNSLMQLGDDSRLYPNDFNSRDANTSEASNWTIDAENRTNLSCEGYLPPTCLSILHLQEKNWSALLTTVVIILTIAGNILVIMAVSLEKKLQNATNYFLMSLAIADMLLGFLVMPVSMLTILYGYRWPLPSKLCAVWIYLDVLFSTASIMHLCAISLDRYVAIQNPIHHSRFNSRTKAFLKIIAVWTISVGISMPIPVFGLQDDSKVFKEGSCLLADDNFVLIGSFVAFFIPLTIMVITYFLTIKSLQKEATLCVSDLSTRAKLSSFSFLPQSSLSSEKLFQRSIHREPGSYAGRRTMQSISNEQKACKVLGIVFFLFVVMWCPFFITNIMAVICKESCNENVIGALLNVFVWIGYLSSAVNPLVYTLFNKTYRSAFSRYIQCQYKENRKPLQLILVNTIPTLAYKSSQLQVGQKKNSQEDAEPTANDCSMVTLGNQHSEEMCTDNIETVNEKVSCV
# APJ antag: antagonists of human apelin receptor APJ, primary screen, CHO-K1 cells, beta-arrestin complementation, luminescence. 330,000 tested, 0.32% active. inhibition, % at 20 µM;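 active = inhibition above about 40% at 20 µM, limit read from the data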;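 also: cells challenged with 10 nM apelin-13 agonist together with compound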
# Hits are given with their value; i = inactive; nt = no result shown.
SMILES,CCR6 antag,EBI2 antag,APJ ag,CXCR6 inh,HTR2A ag,APJ antag
Cc1cccc(N2CCN(S(=O)(=O)c3ccc4c(c3)CCN4C(=O)CCC(=O)O)CC2)c1C,i,i,i,i,18,i
O=C(NCCN1CCN(c2ccccc2)CC1)C1CCCN(S(=O)(=O)c2cnc[nH]2)C1 (centres undefined),i,i,i,i,30,i
CN(c1ccccc1)S(=O)(=O)c1ccc(NC(=O)c2ccccc2)cc1,i,i,i,i,i,i
Cc1cc(=O)n2[nH]c(=O)c(N=Nc3ccccc3)c2[nH]1,i,i,i,i,i,i
COc1ccc2c(c1)c(=O)oc1cc(OCC(=O)NC3CCCCC3)ccc12,i,i,i,i,i,i
Nc1cccc(-c2cnc3ccccc3n2)c1,i,i,i,i,i,i
CCOc1ccc(S(=O)(=O)N2CCC(C(=O)NCc3ccccn3)CC2)cc1C,i,i,i,i,i,i
Cc1ccc(S(=O)(=O)NCc2ccccc2Br)cc1,nt,i,nt,nt,i,nt
Cc1ccc(S(=O)(=O)NC2=C(N3CCN(Cc4ccccc4)CC3)C(=O)c3ccccc3C2=O)cc1,54.3,i,i,i,i,i
COC1=CC(=O)C=C(OC)C1=O,85.7,i,nt,81.3,i,nt
CC1=C(C(=O)OC2CCCC2)C(c2coc3ccccc3c2=O)C2=C(CC(C)(C)CC2=O)N1 (centres undefined),i,i,i,i,i,i
Cc1ccc(S(=O)(=O)N(C)C)cc1NC(=O)C(C)OC(=O)CC1CC2CCC1C2 (centres undefined),nt,i,nt,i,i,nt
NS(=O)(=O)c1ccc(NC(=O)COC(=O)c2ccc([N+](=O)[O-])s2)cc1,i,i,17,i,i,i
CCOC(=O)C1=C(COC(=O)[C@H](C)NS(=O)(=O)c2ccc(NC(C)=O)cc2)NC(=O)NC1C (some centres undefined),i,i,i,i,i,i
O=S(=O)(N1CCCCC1)N1CCN(CC(O)COc2ccc3cc(Br)ccc3c2)CC1 (centres undefined),i,89.6,i,i,i,i
Cc1ccc(C(=O)Nc2cccc(-c3cn4ccccc4n3)c2)cc1,i,i,i,i,i,i
C#Cc1ccc([C@H]2C=C(C(=O)NC3CC3)O[C@@H](OCC)[C@@H]2CCCO)cc1,i,i,i,i,i,i
O=[N+]([O-])c1cnc2ccccc2c1,i,i,i,i,i,i
CCCc1cc(=O)[nH]c2nnc(SCC(=O)Nc3cccc(NC(C)=O)c3)n12,i,i,i,i,i,i
CCCCNC(=O)C1(C)CCN1C(=O)c1ccc2c(c1)CCO2 (centres undefined),nt,i,nt,i,i,nt
Cc1ccc(S(=O)(=O)N2CCC(C(=O)NCC(C)(C)N3CCOCC3)CC2)c(C)c1,i,i,i,i,i,i
CCOC(=O)c1ccc(N=Cc2nc(-c3ccccc3)oc2OC(C)=O)cc1,50,i,i,i,i,i
CCN(CC)c1ccc(C(=S)N2CCN(c3ccccc3)CC2)cc1,i,63.9,i,i,i,i
CN(C)C(=S)N=c1ssc(=S)n1Cc1ccccc1,51,i,nt,i,i,nt
Cc1cc(C)c2c(c1)/C(=C/C(=O)c1ccc(Br)s1)C(=O)N2,i,74,i,i,i,i
SMILES,CCR6 antag,EBI2 antag,APJ ag,CXCR6 inh,HTR2A ag,APJ antag
Cn1c(=O)c(C(=O)c2ccccc2)nc2ccccc21,i,i,i,i,i,i
COc1cc(/C=N/n2c(-c3ccc4c(c3)NC(=O)CO4)csc2=Nc2cccc(C)c2)ccc1O,i,52,i,i,i,i
O=C(Nc1nnc(-c2cccs2)o1)c1cccc(C(F)(F)F)c1,i,i,i,44,i,i
CCN(CC)c1ccc(/C=C2\CCC(/C=C(/C#N)C(=O)Nc3ccccc3F)=C2N2CCOCC2)cc1,102.0,i,nt,44.9,i,nt
Cc1ccc(/C=C/C(=O)N2CCN(S(=O)(=O)c3cccs3)CC2)o1,i,i,i,i,i,i
COc1cc(/C=C2/CCC/C(=C\c3cc(O)c(OC)c(Cl)c3)C2=O)cc(Cl)c1O,74,i,i,i,i,i
O=C(Nc1cccc(C(F)(F)F)c1)Oc1ccc(Cl)c2cccnc12,77,i,nt,60,i,nt
COc1ccc(N2Cc3ccccc3C2=NC(=O)c2cncc(Br)c2)cc1,i,i,i,i,i,i
Oc1ccc(/C=N/Nc2ccnc3cc(Cl)ccc23)c(O)c1,i,45.5,i,i,i,i
CC[C@H]1c2[nH]c3ccccc3c2C[C@H]2C(=O)N(c3ccc(F)cc3)C(=O)N21,i,48.0,i,i,i,i
COc1cc(N=Nc2cccc(S(N)(=O)=O)c2)c2ccccc2c1N,67,i,nt,i,i,nt
CC(=O)c1ccc(-c2nnc(CCC(=O)N3CCCC(C(=O)CC(C)C)C3)o2)s1 (centres undefined),i,i,i,i,i,i
CCN1/C(=C/c2cc[n+](C)cc2)C=Cc2cc(C)ccc21,57.1,i,nt,i,i,nt
COc1ccc(S(=O)(=O)N2CCN(C(=O)COc3ccccc3)CC2)cc1,i,i,i,i,i,i
COc1ccccc1N(C(C)=O)C1=C(Cl)C(=O)c2ccccc2C1=O,nt,i,nt,96.5,i,nt
O=C(Cn1nc(C(F)F)cc1C(F)F)NNC(=S)Nc1ccc([N+](=O)[O-])cc1,i,i,i,i,i,48.7
O=S(=O)(Nc1cccc(-n2cnnn2)c1)c1cccc(Cl)c1,i,i,i,i,i,i
O=C1NCCCN1Cc1ccc(Cl)cc1,i,i,i,i,i,i
COC(=O)C1=CN(Cc2ccc(OC)c(OC)c2)C=C(C(=O)OC)C1c1cccc(OC)c1OC,i,i,i,i,i,i
COc1ccc(-n2ncc(C(=O)N3CCN(c4ccc(F)cc4)CC3)c2C)cc1,i,i,i,i,i,i
CCCOc1ccc(C(=O)N(Cc2cccs2)C2CCS(=O)(=O)C2)cc1 (centres undefined),i,i,i,i,i,i
CCCCCCCCCC(=O)OCC(O)CO (centres undefined),i,i,i,i,i,i
O=C1C=C(c2cccc3c2sc2ccccc23)C[C@@H](c2ccc(F)cc2)C1,i,66.6,i,i,i,i
O=C(COC(=O)c1ccc([N+](=O)[O-])s1)NCCc1ccccc1,i,i,i,i,17,i
CN(C)CCCOc1ccc(-c2ccc3nncn3c2)cn1,nt,i,nt,i,i,nt
